Source: PubChem (Johns Hopkins Ion Channel Center)
KCNQ1 act: human KCNQ1 channel potentiation or activation; P51787; CHO-K1 KCNQ1, thallium flux FluxOR fluorescence; active compounds read high; B-score at 10 µM; actives 0.35% (n = 310,000);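 active = fluorescence ratio B-score, a plate-corrected score, at least three library SD, with initial intensity B-score within 5 SD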
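Assay system: CHO-K1 cells stably expressing KCNQ1. Medium: assay buffer for compound exposure, DMSO matched across wells. Timing: 37 °C overnight plating, 90-min dark dye load, 20-min compound pretreatment. Signal: kinetic FluxOR fluorescence, 10 s baseline plus 110 s post-stimulus.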
KCNK3 block: human KCNK3 channel inhibition, primary screen | O14649 | CHO-KCNK3 thallium flux, FluxOR fluorescence; active compounds read low | B-score at 10 µM | actives 0.84% (n = 340,000) | AID 602410;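 active = B-score under library mean minus 4 SD, starting fluorescence ratio at most library mean plus 5 SD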;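 note: more negative B-score means stronger inhibition of thallium flux through KCNK3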
KCNQ1 inh: inhibitors of human KCNQ1 potassium channel. P51787. CHO-K1 KCNQ1, FluxOR thallium flux fluorescence; active compounds read high. B-score at 10 µM. actives 1.3% (n = 310,000);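 active = compounds whose thallium flux B-score, printed positive for inhibition, exceeds three library SD while starting fluorescence stays within three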;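 note: channel opened by potassium depolarization with thallium stimulus after 20 min compound exposure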
Kir21 inh: blocks the mouse Kir2.1 inward-rectifier potassium channel | P35561 | HEK293-Kir2.1, FluxOR thallium flux fluorescence; active compounds read low | B-score at 10 µM | actives 0.85% (n = 310,000) | AID 1672;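 active = fluorescence ratio B-score at or below minus 3 SD of library scores, with starting-brightness B-score within 2 SD, cut at about -4.2 in these data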;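 note: channel flux triggered by added potassium and thallium sulfate stimulus; B-score of peak minus minimum fluorescence over baseline after thallium stimulus; more negative B-score means stronger Kir2.1 block with less thallium influx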
hERG protect: shields human hERG channel from block by proarrhythmic agents. Q12809. CHO-hERG, FluxOR thallium flux, dofetilide IC70 present. activation (rescue from dofetilide block), less the hit threshold, % at 10 µM. actives 0.51% (n = 310,000). AID 1511;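 active = activation above the mean of controls blocked by dofetilide plus 5 SD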;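 note: thallium influx through hERG after potassium depolarization seen as dye fluorescence rise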
Target sequence (Q12809 whole entry, looked up): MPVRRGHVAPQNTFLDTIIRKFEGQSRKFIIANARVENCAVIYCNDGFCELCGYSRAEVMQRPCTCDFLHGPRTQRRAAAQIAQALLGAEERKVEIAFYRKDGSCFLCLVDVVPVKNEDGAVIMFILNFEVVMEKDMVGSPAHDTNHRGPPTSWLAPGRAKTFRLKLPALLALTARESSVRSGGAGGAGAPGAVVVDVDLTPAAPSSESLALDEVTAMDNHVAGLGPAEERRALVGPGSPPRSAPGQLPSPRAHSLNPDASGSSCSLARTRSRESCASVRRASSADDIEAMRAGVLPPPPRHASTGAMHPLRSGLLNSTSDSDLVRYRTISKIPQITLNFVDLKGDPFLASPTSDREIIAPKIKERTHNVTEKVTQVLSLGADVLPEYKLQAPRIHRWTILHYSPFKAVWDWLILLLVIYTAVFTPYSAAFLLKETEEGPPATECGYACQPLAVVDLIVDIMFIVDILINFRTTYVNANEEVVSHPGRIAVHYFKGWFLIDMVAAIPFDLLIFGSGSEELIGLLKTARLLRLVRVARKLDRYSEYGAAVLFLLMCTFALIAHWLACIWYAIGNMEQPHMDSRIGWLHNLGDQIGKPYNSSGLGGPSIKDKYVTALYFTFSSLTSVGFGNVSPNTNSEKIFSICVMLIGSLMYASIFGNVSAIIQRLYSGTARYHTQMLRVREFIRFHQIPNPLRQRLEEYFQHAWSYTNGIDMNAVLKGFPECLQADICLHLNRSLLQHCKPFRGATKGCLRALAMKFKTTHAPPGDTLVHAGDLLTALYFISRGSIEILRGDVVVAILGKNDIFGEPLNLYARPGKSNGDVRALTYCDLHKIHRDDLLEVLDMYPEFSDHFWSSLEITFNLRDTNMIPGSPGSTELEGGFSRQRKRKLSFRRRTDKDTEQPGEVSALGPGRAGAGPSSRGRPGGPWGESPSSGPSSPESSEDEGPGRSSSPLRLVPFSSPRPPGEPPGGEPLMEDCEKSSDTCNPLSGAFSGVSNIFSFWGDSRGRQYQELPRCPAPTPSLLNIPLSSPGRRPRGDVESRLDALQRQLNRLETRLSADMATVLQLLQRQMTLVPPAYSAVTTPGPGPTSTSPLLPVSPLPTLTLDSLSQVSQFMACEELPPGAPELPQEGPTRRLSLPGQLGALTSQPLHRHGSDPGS
KCNK9 block: blocks the human KCNK9 two-pore domain potassium channel; HEK293 KCNK9, FluxOR thallium flux fluorescence; active compounds read low; actives 1.2% (n = 310,000); B-score at 10 µM; AID 488922;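 active = ratio B-score over 3 SD below the library mean, with starting fluorescence within 5 SD of its mean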;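 note: negative B-score means less thallium flux so channel inhibition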
* = called active by the depositor; i = inactive; . = no result shown. Most compounds without a hit are left out; they make up all but 3.7% or so of the library.

SMILES	KCNQ1 act	KCNK3 block	KCNQ1 inh	Kir21 inh	hERG protect	KCNK9 block
Cc1ccc(NC(=S)Nc2ccc(Cl)c(Cl)c2)c(OC(F)F)c1	i	i	9*	-2.6	-35	i
CN1C(=O)C2(OCC(COc3ccc(Cl)cc3)O2)c2ccccc21 (configuration not stated)	i	i	i	-0.4	2	i
CCOC(=O)c1c(NC(=O)CSc2nnc(-c3cccnc3)o2)sc2c1CCC2	i	i	i	1.3	-2	i
CC(C)(C)NCc1cc(Br)ccc1OCc1cccs1	i	i	i	-4.8*	-5	i
Cn1c(SCC(=O)Nc2cccnc2)nnc1-c1ccccc1F	i	i	i	-0.02	-7	i
CCOC(=O)Nc1ccc2c(c1)Nc1ccccc1S2	i	i	i	1.2	-7	-6.6*
Cc1ccc(C(=O)OCC(=O)c2c[nH]c3ccccc23)cc1	i	i	i	2	-5	i
CN1/C(=C/C(=O)c2nc(S(C)(=O)=O)ncc2Cl)C(C)(C)c2ccccc21	i	i	6*	-2	-17	i
CCOC(=O)c1cccc(C(=O)Nc2nc3ccc(OC)cc3s2)n1	9*	i	i	0.2	1	i
Cc1ccc(S(=O)(=O)c2c(C)cc(C)nc2Oc2cccc(C(F)(F)F)c2)cc1	i	i	i	0	-6	-7.3*
COc1ccc(C(=O)CCS(=O)(=O)c2ccc(F)cc2)cc1OC	24*	i	i	-0.39	-15	i
CNS(=O)(=O)c1cnccc1N1CCN(c2cccc(Cl)c2)CC1	i	i	i	0.08	-9	i
COc1ccccc1NC(=O)c1cc(S(=O)(=O)NC2CCCC2)ccc1F	i	i	i	-0.68	-10	i
C/C(=N/NC(=S)Nc1cccc(C)c1)c1cccc([N+](=O)[O-])c1	10*	i	i	0.34	0	i
COc1ccc([N+](=O)[O-])cc1NC(=O)C(C)Sc1ccccc1 (configuration not stated)	i	i	i	-0.09	-6	i
C/C(CCc1oc2ccccc2c1-c1ccc(C)o1)=N/O	i	i	i	-0.83	-6	i
Cc1ccc(S(=O)(=O)Oc2ccccc2/C=C2\SC(=O)NC2=O)cc1	i	i	8*	1.5	-16	i
COc1cccc(NC(=O)CN(C)C(=O)c2cc(-c3ccccc3)nc3ccccc23)c1	i	i	i	0.02	-14	i
CN1CCC(Oc2ccccc2Sc2ccc(C(F)(F)F)cc2)CC1	i	i	i	-11*	-16	i
COc1ccccc1NCCC(=O)OCC(=O)Nc1ccccc1Cl	.	i	.	.	.	.
COc1ccc(CN(C)CC(=O)Nc2cccc(S(=O)(=O)N(C)c3ccccc3)c2)c(OC)c1	.	i	.	.	.	.
O=C(Nc1ccccc1F)C(=O)Nc1cccc2ccccc12	i	i	i	0.14	-2	i
COc1ccccc1NC(=O)c1ccc(CSc2ccccc2)o1	i	i	i	-1.5	-4	i
O=C(Nc1ccc(Cl)cc1)C1CCN(C(=O)c2ccco2)CC1	i	i	i	1.3	0	i
OCC1(CCCc2ccccc2)CCN(Cc2ccc(F)cc2)CC1	i	i	i	-6.2*	-6	i
SMILES	KCNQ1 act	KCNK3 block	KCNQ1 inh	Kir21 inh	hERG protect	KCNK9 block
Cc1[nH]c2ccc(F)cc2c1CCN(Cc1ccncc1)C(=S)Nc1ccc(F)cc1	i	i	i	-0.49	-15	-7.1*
C=CCn1c2ccccc2c(=O)c2cc(C#Cc3ccsc3)ccc21	i	.	i	0.7	8.9*	i
Cc1ccccc1NS(=O)(=O)c1cc(C(=O)NCCSC2CCCCC2)ccc1C	i	i	i	0	-7	-8*
CC[C@]12c3[nH]c4ccc(OC)cc4c3CCN1C(=O)C(CC(=O)NCCN1CCOCC1)C[C@@H]2C(=O)N1CCN(C(=O)c2ccco2)CC1 (some centres not stated)	.	i	.	.	.	.
Cc1ccc2[nH]c(=O)c(CN(CCCN(C)C)C(=S)NCCc3ccccc3)cc2c1	10*	i	i	-3.3	-9	i
COc1cc(C2C(C#N)=C(N)N(Nc3ccccc3)C3=C2C(=O)CC(C)(C)C3)ccc1OCc1ccccc1 (configuration not stated)	i	i	i	-1.2	-10	-7.3*
O=C(OCc1nnc(-c2ccc(Cl)cc2)o1)c1ccc(O)cc1	i	i	i	-0.66	-8	i
Cc1ccc(NC(=S)NCCSc2ccc(Cl)cc2)c(C)c1	i	i	i	-3.3	-5	i
CCCCn1c(N)c(N(CC)C(=O)C2=NN(c3ccccc3)C(=O)CC2)c(=O)[nH]c1=O	.	i	.	.	.	.
Cc1nc2ccccc2n1Cc1ccc(Br)cc1	i	i	6*	0.43	-14	i
CCCN(CCC)C(=S)NC(=O)c1ccc(-c2ccccc2)cc1	9*	i	i	0.99	19*	i
Cc1ccc(-n2c(C)cc(C3N=C(N)Nc4nc5ccccc5n43)c2C)c(C)c1 (configuration not stated)	i	i	i	0.08	-3	-7.5*
O=C(NN1C(=O)/C(=C/c2cccnc2)SC1=S)C(c1ccccc1)c1ccccc1	i	i	6*	-0.09	-17	i
CCN(CC)c1ccc(S(=O)(=O)N2CCOCC2)cc1NC(=O)Cn1nc(C)c([N+](=O)[O-])c1C	.	i	.	.	.	.
Cc1ccc(NC(=O)C(=O)NNC(=O)c2cccs2)cc1	40*	i	i	1.5	20*	i
CCCN(CCC)C(=O)CC(c1ccccc1)c1ccc(C)cc1O (configuration not stated)	i	i	i	0.21	-17	i
NC(N)=NC(=O)c1nc(Cl)c(N2CCCCCC2)nc1N	.	-9.8*	.	.	.	.
CCCCn1c(NCc2ccccc2NS(=O)(=O)c2ccc(C)cc2)nc2ccccc21	i	i	7*	-3.1	-2	-7.1*
Cc1ccc(-c2csc3nc[nH]c(=S)c23)cc1	26*	i	i	1.6	53*	i
Fc1ccc(-n2nnc(-c3cccnc3)n2)cc1	i	i	i	0.93	-1	i
CC(C)n1cc(C(=O)N2CCCC(N3CCN(c4cccc(Cl)c4)CC3)C2)cn1 (configuration not stated)	i	i	i	-1	-7	i
Cc1ccc(S(=O)(=O)N2CCCCCC2)cc1C(=O)NCc1ccccn1	i	i	i	-0.19	-2	i
